What was measured:
[1] = tested on: WI-38 normal human lung fibroblast cells; test: MTT cytotoxicity on normal fibroblast cell line; type: cell-based; details: WI-38, read-out: IC50 WI-38
[2] = tested on: HEPG-2 hepatocellular carcinoma cells; test: MTT in vitro anti-tumor screening; type: cell-based; details: Homo sapiens, HepG2, read-out: IC50 HEPG-2
[3] = tested on: MCF-7 breast cancer cells; test: MTT in vitro anti-tumor screening; type: cell-based, human; details: read-out: IC50 MCF-7, mean of three independent experiments ± SD
[4] = molecular target: EGFR (Homo sapiens, UniProt P00533); test: In vitro EGFR kinase inhibition assay; type: biochemical
EGFR, sequence (P00533 25-1210): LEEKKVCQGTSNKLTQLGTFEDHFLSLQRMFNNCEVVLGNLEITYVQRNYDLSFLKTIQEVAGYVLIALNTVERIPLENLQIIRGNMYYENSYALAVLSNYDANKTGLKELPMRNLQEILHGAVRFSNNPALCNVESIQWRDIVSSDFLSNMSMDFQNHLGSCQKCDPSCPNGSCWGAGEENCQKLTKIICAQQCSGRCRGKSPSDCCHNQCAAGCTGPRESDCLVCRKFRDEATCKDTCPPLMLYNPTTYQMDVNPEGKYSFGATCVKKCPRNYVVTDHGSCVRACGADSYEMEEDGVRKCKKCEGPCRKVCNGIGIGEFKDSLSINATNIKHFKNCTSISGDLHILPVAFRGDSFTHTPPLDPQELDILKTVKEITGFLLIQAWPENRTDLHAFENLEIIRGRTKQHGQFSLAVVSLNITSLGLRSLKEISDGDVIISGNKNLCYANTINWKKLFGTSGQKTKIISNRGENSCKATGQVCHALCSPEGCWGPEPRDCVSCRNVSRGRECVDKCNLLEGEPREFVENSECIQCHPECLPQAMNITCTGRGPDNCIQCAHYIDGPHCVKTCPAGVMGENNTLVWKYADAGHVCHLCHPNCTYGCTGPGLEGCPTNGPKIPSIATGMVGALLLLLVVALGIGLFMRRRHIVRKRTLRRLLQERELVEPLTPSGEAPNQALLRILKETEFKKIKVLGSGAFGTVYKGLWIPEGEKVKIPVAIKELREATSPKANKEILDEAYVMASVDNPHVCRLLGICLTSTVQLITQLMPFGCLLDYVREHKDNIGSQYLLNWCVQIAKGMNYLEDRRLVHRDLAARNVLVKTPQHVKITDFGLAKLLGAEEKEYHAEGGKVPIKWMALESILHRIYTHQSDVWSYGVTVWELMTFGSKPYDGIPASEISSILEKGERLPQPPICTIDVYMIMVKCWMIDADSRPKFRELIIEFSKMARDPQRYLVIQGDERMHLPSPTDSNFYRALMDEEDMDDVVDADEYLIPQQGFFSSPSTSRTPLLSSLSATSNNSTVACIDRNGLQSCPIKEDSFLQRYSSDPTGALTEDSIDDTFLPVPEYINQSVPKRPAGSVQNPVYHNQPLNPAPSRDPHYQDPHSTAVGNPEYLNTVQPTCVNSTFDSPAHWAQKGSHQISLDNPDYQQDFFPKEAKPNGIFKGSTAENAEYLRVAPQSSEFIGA

[5] = molecular target: VEGFR-2 (Homo sapiens, UniProt P35968); test: biochemical
VEGFR-2, sequence (P35968 20-1356): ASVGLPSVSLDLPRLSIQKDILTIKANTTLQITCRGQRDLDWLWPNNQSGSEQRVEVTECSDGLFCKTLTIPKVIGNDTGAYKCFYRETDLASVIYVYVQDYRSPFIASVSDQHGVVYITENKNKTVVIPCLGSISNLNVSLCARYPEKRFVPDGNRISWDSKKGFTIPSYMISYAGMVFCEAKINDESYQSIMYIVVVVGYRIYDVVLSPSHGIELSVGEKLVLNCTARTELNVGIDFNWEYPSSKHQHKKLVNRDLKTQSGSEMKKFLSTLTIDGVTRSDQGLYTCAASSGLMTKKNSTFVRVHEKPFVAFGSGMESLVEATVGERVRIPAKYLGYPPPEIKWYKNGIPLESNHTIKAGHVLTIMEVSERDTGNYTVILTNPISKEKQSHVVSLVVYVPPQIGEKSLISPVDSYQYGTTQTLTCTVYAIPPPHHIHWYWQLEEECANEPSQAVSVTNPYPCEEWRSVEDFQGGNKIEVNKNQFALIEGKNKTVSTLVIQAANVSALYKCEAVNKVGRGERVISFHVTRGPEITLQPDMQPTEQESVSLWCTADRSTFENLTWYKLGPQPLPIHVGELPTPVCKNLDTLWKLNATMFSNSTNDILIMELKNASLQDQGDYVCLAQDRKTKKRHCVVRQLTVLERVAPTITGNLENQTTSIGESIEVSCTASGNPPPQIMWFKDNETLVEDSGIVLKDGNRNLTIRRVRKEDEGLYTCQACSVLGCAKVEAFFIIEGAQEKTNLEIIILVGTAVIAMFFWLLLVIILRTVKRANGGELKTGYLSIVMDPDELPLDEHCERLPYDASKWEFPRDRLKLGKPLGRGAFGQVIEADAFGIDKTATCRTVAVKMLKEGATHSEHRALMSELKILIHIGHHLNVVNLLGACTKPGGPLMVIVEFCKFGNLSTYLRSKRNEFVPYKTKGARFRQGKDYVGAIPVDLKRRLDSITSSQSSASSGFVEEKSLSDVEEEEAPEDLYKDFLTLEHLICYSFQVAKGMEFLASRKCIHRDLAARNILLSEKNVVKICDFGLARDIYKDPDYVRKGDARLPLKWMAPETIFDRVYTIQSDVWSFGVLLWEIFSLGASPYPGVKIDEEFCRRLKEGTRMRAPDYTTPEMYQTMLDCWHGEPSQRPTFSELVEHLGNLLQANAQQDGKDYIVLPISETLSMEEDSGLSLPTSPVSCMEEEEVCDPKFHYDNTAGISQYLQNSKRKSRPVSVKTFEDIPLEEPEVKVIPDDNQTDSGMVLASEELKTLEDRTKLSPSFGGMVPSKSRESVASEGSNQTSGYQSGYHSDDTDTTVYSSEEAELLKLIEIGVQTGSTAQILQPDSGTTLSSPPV

[6] = tested on: HEPG-2, HCT-116 and MCF-7 cell lines; test: MTT anti-tumor screening, values over the cancer cell line panel; type: cell-based; details: Homo sapiens, read-out: IC50 range over the cancer cell lines
[7] = tested on: EGFR/VEGFR-2; test: EGFR/VEGFR-2 enzyme inhibition, both kinases stated together; type: biochemical; details: compared with the tested analogues (4)
[8] = tested on: HCT-116 cells; test: Flow cytometry cell cycle analysis; type: cell-based, human
Procedure, shortened: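 HCT-116 cells exposed to the test compound for 24 h, with DMSO as control. Cells were stained with propidium iodide, and DNA ploidy was analysed on a FACSCalibur flow cytometer. The percentage of cells in G0–G1, S and G2-M phases was reported.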

SMILES | IC50 [1] [µM] | IC50 [2] [µM] | other results
COc1ccc(NC(=O)NNC(=O)CSc2nc3ccccc3c(=O)n2-c2ccc(C)cc2)cc1 [Compound 8, N-(4-Methoxyphenyl)-2-(2-((4-oxo-3-(p-tolyl)-3,4-dihydroquinazolin-2-yl)thio)acetyl)hydrazinecarboxamide] | 31.8 ± 2.2 | > 100 | –
COc1ccc(-n2c(SCC(=O)NNC(=O)Nc3ccc(C(F)(F)F)cc3Cl)nc3ccccc3c2=O)cc1 [Compound 26, N-(2-Chloro-4-(trifluoromethyl)phenyl)-2-(2-((3-(4-methoxyphenyl)-4-oxo-3,4-dihydroquinazolin-2-yl)thio)acetyl)hydrazinecarboxamide] | 30.2 ± 2.1 | 72.8 ± 4 | –
COc1ccc(NC(=O)NNC(=O)CSc2nc3ccccc3c(=O)n2-c2ccc(Cl)cc2)cc1 [Compound 16, 2-(2-((3-(4-Chlorophenyl)-4-oxo-3,4-dihydroquinazolin-2-yl)thio)acetyl)-N-(4-methoxyphenyl)hydrazinecarboxamide] | 17.8 ± 1.3 | 46.6 ± 2.6 | –
Cc1ccc(-n2c(SCC(=O)NNC(=O)Nc3ccc(Cl)cc3)nc3ccccc3c2=O)cc1 [Compound 6, N-(4-Chlorophenyl)-2-(2-((4-oxo-3-(p-tolyl)-3,4-dihydroquinazolin-2-yl)thio)acetyl)hydrazinecarboxamide] | 66.2 ± 3.9 | 14.2 ± 1.2 | –
O=C(CSc1nc2ccccc2c(=O)n1-c1ccc(Cl)cc1)NNC(=O)Nc1ccc(C(F)(F)F)cc1Cl [Compound 18, N-(2-Chloro-4-(trifluoromethyl)phenyl)-2-(2-((3-(4-chlorophenyl)-4-oxo-3,4-dihydroquinazolin-2-yl)thio)acetyl)hydrazinecarboxamide] | 84.4 ± 4.2 | 34.6 ± 2 | –
O=C(CSc1nc2ccccc2c(=O)n1-c1ccc(Cl)cc1)NNC(=O)Nc1ccccc1 [Compound 12, 2-(2-((3-(4-Chlorophenyl)-4-oxo-3,4-dihydroquinazolin-2-yl)thio)acetyl)-N-phenylhydrazinecarboxamide] | 75.5 ± 4 | 19.5 ± 1.3 | IC50 [3]: 12.9 ± 1 µM
COc1ccc(-n2c(SCC(=O)NNC(=O)Nc3c(C)cccc3C)nc3ccccc3c2=O)cc1 [Compound 25, N-(2,6-Dimethylphenyl)-2-(2-((3-(4-methoxyphenyl)-4-oxo-3,4-dihydroquinazolin-2-yl)thio)acetyl)hydrazinecarboxamide] | 56.4 ± 3.3 | 83.6 ± 4.5 | –
O=C(CSc1nc2ccccc2c(=O)n1-c1ccc(Cl)cc1)NNC(=O)NCc1ccccc1 [Compound 19, N-Benzyl-2-(2-((3-(4-chlorophenyl)-4-oxo-3,4-dihydroquinazolin-2-yl)thio)acetyl)hydrazinecarboxamide] | > 100 | 73.5 ± 4.2 | –
Cc1ccc(-n2c(SCC(=O)NNC(=O)Nc3ccc(F)cc3)nc3ccccc3c2=O)cc1 [Compound 5, N-(4-Fluorophenyl)-2-(2-((4-oxo-3-(p-tolyl)-3,4-dihydroquinazolin-2-yl)thio)acetyl)hydrazinecarboxamide] | > 100 | 58.9 ± 3.4 | –
COc1ccc(-n2c(SCC(=O)NNC(=O)Nc3ccc(C)cc3)nc3ccccc3c2=O)cc1 [Compound 23, 2-(2-((3-(4-Methoxyphenyl)-4-oxo-3,4-dihydroquinazolin-2-yl)thio)acetyl)-N-(p-tolyl)hydrazinecarboxamide] | 63.9 ± 3.7 | 41.3 ± 2.4 | –
Cc1ccc(-n2c(SCC(=O)NNC(=O)Nc3c(C)cccc3C)nc3ccccc3c2=O)cc1 [Compound 9, N-(2,6-Dimethylphenyl)-2-(2-((4-oxo-3-(p-tolyl)-3,4-dihydroquinazolin-2-yl)thio)acetyl)hydrazinecarboxamide] | 62.2 ± 3.5 | 53.1 ± 3 | –
COc1ccc(-n2c(SCC(=O)NNC(=O)Nc3ccccc3)nc3ccccc3c2=O)cc1 [Compound 20, 2-(2-((3-(4-Methoxyphenyl)-4-oxo-3,4-dihydroquinazolin-2-yl)thio)acetyl)-N-phenylhydrazinecarboxamide] | 42.9 ± 2.6 | 5.17 ± 0.4 | IC50 [4]: 0.362 ± 0.014 µM; IC50 [5]: 0.474 ± 0.02 µM; IC50 [6]: 4.42 to 6.39 µM; fold decrease in binding affinity (EGFR and VEGFR-2) [7]: 9–10 fold
O=C(CSc1nc2ccccc2c(=O)n1-c1ccc(Cl)cc1)NNC(=O)Nc1ccc(F)cc1 [Compound 13, 2-(2-((3-(4-Chlorophenyl)-4-oxo-3,4-dihydroquinazolin-2-yl)thio)acetyl)-N-(4-fluorophenyl)hydrazinecarboxamide] | 47.5 ± 2.6 | 63.5 ± 3.7 | –
Cc1ccc(NC(=O)NNC(=O)CSc2nc3ccccc3c(=O)n2-c2ccc(Cl)cc2)cc1 [Compound 15, 2-(2-((3-(4-Chlorophenyl)-4-oxo-3,4-dihydroquinazolin-2-yl)thio)acetyl)-N-(p-tolyl)hydrazinecarboxamide] | 43.2 ± 2.5 | 68.6 ± 3.9 | –
COc1ccc(-n2c(SCC(=O)NNC(=O)Nc3ccc(F)cc3)nc3ccccc3c2=O)cc1 [Compound 21, N-(4-Fluorophenyl)-2-(2-((3-(4-methoxyphenyl)-4-oxo-3,4-dihydroquinazolin-2-yl)thio)acetyl)hydrazinecarboxamide] | 27.6 ± 1.9 | 11.5 ± 0.9 | –
Cc1cccc(C)c1NC(=O)NNC(=O)CSc1nc2ccccc2c(=O)n1-c1ccc(Cl)cc1 [Compound 17, 2-(2-((3-(4-Chlorophenyl)-4-oxo-3,4-dihydroquinazolin-2-yl)thio)acetyl)-N-(2,6-dimethylphenyl)hydrazinecarboxamide] | 89.4 ± 4.7 | 22.4 ± 1.5 | –
COc1ccc(NC(=O)NNC(=O)CSc2nc3ccccc3c(=O)n2-c2ccc(OC)cc2)cc1 [Compound 24, N-(4-Methoxyphenyl)-2-(2-((3-(4-methoxyphenyl)-4-oxo-3,4-dihydroquinazolin-2-yl)thio)acetyl)hydrazinecarboxamide] | 71.4 ± 3.8 | > 100 | –
COc1ccc(-n2c(SCC(=O)NNC(=O)Nc3ccc(Cl)cc3)nc3ccccc3c2=O)cc1 [Compound 22, N-(4-Chlorophenyl)-2-(2-((3-(4-methoxyphenyl)-4-oxo-3,4-dihydroquinazolin-2-yl)thio)acetyl)hydrazinecarboxamide] | 15.5 ± 1.2 | 37.8 ± 2.1 | –
COc1ccc(-n2c(SCC(=O)NNC(=O)NCc3ccccc3)nc3ccccc3c2=O)cc1 [Compound 27, N-Benzyl-2-(2-((3-(4-methoxyphenyl)-4-oxo-3,4-dihydroquinazolin-2-yl)thio)acetyl)hydrazinecarboxamide] | > 100 | 87.3 ± 4.6 | –
Cc1ccc(-n2c(SCC(=O)NNC(=O)Nc3ccc(C(F)(F)F)cc3Cl)nc3ccccc3c2=O)cc1 [Compound 10, N-(2-Chloro-4-(trifluoromethyl)phenyl)-2-(2-((4-oxo-3-(p-tolyl)-3,4-dihydroquinazolin-2-yl)thio)acetyl)hydrazinecarboxamide] | 86.9 ± 4.4 | 49.6 ± 2.7 | –
Cc1ccc(NC(=O)NNC(=O)CSc2nc3ccccc3c(=O)n2-c2ccc(C)cc2)cc1 [Compound 7, 2-(2-((4-Oxo-3-(p-tolyl)-3,4-dihydroquinazolin-2-yl)thio)acetyl)-N-(p-tolyl)hydrazinecarboxamide] | > 100 | 76.4 ± 4.3 | –
O=C(CSc1nc2ccccc2c(=O)n1-c1ccc(Cl)cc1)NNC(=O)Nc1ccc(Cl)cc1 [Compound 14, N-(4-Chlorophenyl)-2-(2-((3-(4-chlorophenyl)-4-oxo-3,4-dihydroquinazolin-2-yl)thio)acetyl)hydrazinecarboxamide] | 16.7 ± 1.4 | 29.8 ± 1.8 | –
Cc1ccc(-n2c(SCC(=O)NNC(=O)NCc3ccccc3)nc3ccccc3c2=O)cc1 [Compound 11, N-Benzyl-2-(2-((4-oxo-3-(p-tolyl)-3,4-dihydroquinazolin-2-yl)thio)acetyl)hydrazinecarboxamide] | 54.1 ± 3 | 8.1 ± 0.6 | IC50 [4]: 0.117 ± 0.005 µM; IC50 [5]: 0.156 ± 0.007 µM
Cc1ccc(-n2c(SCC(=O)NNC(=O)Nc3ccccc3)nc3ccccc3c2=O)cc1 [Compound 4, 2-(2-((4-Oxo-3-(p-tolyl)-3,4-dihydroquinazolin-2-yl)thio)acetyl)-N-phenylhydrazinecarboxamide] | 45.6 ± 2.4 | 3.92 ± 0.2 | IC50 [4]: 0.049 ± 0.002 µM; IC50 [5]: 0.054 ± 0.002 µM; Cell cycle distribution G2-M ([8]; at IC50 concentration, 24 h, control 19.54%): 8.65%; Cell cycle distribution S ([8]; at IC50 concentration, 24 h, control 36.53%): 36.18%; Cell cycle distribution G0–G1 ([8]; at IC50 concentration, 24 h, control 43.93%): 55.17%; cell cycle arrest phase ([8]; flow cytometry): G1 phase; IC50 [6]: 1.5 to 5.86 µM
